According to ChEMBL document CHEMBL4014276, “Diphenylurea derivatives for combating methicillin- and vancomycin-resistant Staphylococcus aureus” (Eur J Med Chem, 2017):
≈ marks a conversion by molar mass, not a printed value. Calls of active or inactive are those of the source. The rule behind the calls is not given here.

How the values were obtained:
[1] = Intrinsic clearance in human liver microsomes in presence of NADPH by LC-MS/MS method; assay type: ADME, microsome; details: read-out: CLH
[2] = Half life in human liver microsomes in presence of NADPH by LC-MS/MS method; assay type: ADME, microsome
[3] = test system: Staphylococcus aureus; experiment: Antibacterial activity against methicillin-resistant Staphylococcus aureus USA400 NRS123 clinical isolate after 20 hrs by broth microdilution method; assay type: functional; details: USA400 NRS123, 20 h
Method in brief: (§1)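 CLSI broth microdilution in cation-adjusted Mueller Hinton broth; compounds serially diluted, triplicate samples; 37 °C, 20 h. MIC read visually as lowest concentration with no visible growth; mean of triplicate determinations reported.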

[4] = test system: Staphylococcus aureus; experiment: Antibacterial activity against methicillin-resistant Staphylococcus aureus USA300 NRS384 clinical isolate preincubated followed by bacterial subculturing for 2 weeks; assay type: functional
[5] = test system: Staphylococcus aureus; experiment: Antibacterial activity against methicillin-resistant Staphylococcus aureus USA300 NRS384 clinical isolate after 20 hrs by broth microdilution method; assay type: functional; details: USA300 NRS384, 20 h; method in brief: as §1
[6] = test system: Staphylococcus aureus; experiment: Antibacterial activity against vancomycin-resistant Staphylococcus aureus VRSA4 after 20 hrs by broth microdilution method; assay type: functional; details: VRSA4, 20 h; method in brief: as §1
[7] = test system: Staphylococcus aureus; experiment: Antibacterial activity against methicillin-resistant Staphylococcus aureus USA200 NRS383 clinical isolate after 20 hrs by broth microdilution method; assay type: functional; details: USA200 NRS383, 20 h; method in brief: as §1
[8] = test system: Staphylococcus aureus; experiment: Antibacterial activity against Staphylococcus aureus RN4220 NRS107 clinical isolate after 20 hrs by broth microdilution method; assay type: functional; details: RN4220 NRS107, 20 h; method in brief: as §1
[9] = test system: Staphylococcus aureus; experiment: Antibacterial activity against vancomycin-resistant Staphylococcus aureus VRSA10 after 20 hrs by broth microdilution method; assay type: functional; details: VRSA10, 20 h; method in brief: as §1
[10] = test system: Staphylococcus aureus; experiment: Bactericidal activity against methicillin-resistant Staphylococcus aureus USA400 NRS123 clinical isolate after 18 hrs by broth microdilution method; assay type: functional; details: USA400 NRS123, 18 h
Method in brief: (§2)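 From MIC wells without visible growth, 5 uL spotted onto Tryptic soy agar, incubated 37 °C for at least 18 h; MBC taken as lowest concentration giving 99.9% growth inhibition.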

[11] = test system: Staphylococcus aureus; experiment: Antibacterial activity against methicillin-resistant Staphylococcus aureus USA100 NRS382 clinical isolate preincubated followed by bacterial subculturing for 2 weeks; assay type: functional
[12] = test system: Staphylococcus aureus; experiment: Bactericidal activity against methicillin-resistant Staphylococcus aureus USA300 NRS384 clinical isolate after 18 hrs by broth microdilution method; assay type: functional; details: USA300 NRS384, 18 h; method in brief: as §2
[13] = test system: Staphylococcus aureus; experiment: Bactericidal activity against Staphylococcus aureus RN4220 NRS107 clinical isolate after 18 hrs by broth microdilution method; assay type: functional; details: RN4220 NRS107, 18 h; method in brief: as §2
[14] = test system: Staphylococcus aureus; experiment: Bactericidal activity against methicillin-resistant Staphylococcus aureus USA100 NRS382 clinical isolate after 18 hrs by broth microdilution method; assay type: functional; details: USA100 NRS382, 18 h; method in brief: as §2
[15] = test system: Staphylococcus aureus; experiment: Antibacterial activity against methicillin-resistant Staphylococcus aureus USA200 NRS383 clinical isolate preincubated followed by bacterial subculturing for 2 weeks; assay type: functional
[16] = test system: Staphylococcus aureus; experiment: Antibacterial activity against methicillin-resistant Staphylococcus aureus USA400 NRS123 clinical isolate preincubated followed by bacterial subculturing for 2 weeks; assay type: functional
[17] = test system: Staphylococcus aureus; experiment: Bactericidal activity against methicillin-resistant Staphylococcus aureus USA200 NRS383 clinical isolate after 18 hrs by broth microdilution method; assay type: functional; details: USA200 NRS383, 18 h; method in brief: as §2
[18] = test system: Staphylococcus aureus; experiment: Antibacterial activity against methicillin-resistant Staphylococcus aureus USA100 NRS382 clinical isolate after 20 hrs by broth microdilution method; assay type: functional; details: USA100 NRS382, 20 h; method in brief: as §1
[19] = test system: Staphylococcus aureus; experiment: Bactericidal activity against vancomycin-resistant Staphylococcus aureus VRSA10 after 18 hrs by broth microdilution method; assay type: functional; details: VRSA10, 18 h; method in brief: as §2
[20] = test system: Staphylococcus aureus; experiment: Bactericidal activity against vancomycin-resistant Staphylococcus aureus VRSA4 after 18 hrs by broth microdilution method; assay type: functional; details: VRSA4, 18 h; method in brief: as §2

CCCCc1ccc(NC(=O)Nc2ccc(/C(C)=N/NC(=N)N)cc2)cc1 showed a microsomal CLint [1] of 190 µL/min/mg, a half-life [2] of 13 min and an MIC [3] of 8 µg/mL (≈ 21.8 µM).

For C/C(=N\NC(=N)N)c1ccc(NC(=O)Cc2ccc(F)cc2)cc1, the MIC [3] was 16 µg/mL (≈ 48.9 µM).

For C/C(=N\NC(=N)N)c1ccc(NC(=O)Nc2nc3ccccc3s2)cc1, the MIC [3] was 10 µg/mL (≈ 27.2 µM).

For COc1ccc(C(=O)Nc2ccc(/C(C)=N/NC(=N)N)cc2)cc1OC, the MIC [3] was 16 µg/mL (≈ 45 µM).

Molecule C/C(=N\NC(=N)N)c1ccc(NC(=O)Nc2ccc(I)cc2)cc1 has an MIC [3] of 10 µg/mL (≈ 22.9 µM).

For C/C(=N\NC(=N)N)c1ccc(NC(=O)c2ccc3c(c2)OCCN3C)cc1, the MIC [3] was 16 µg/mL (≈ 43.7 µM).

In the case of CCCCOc1ccc(NC(=O)Nc2ccc(/C(C)=N/NC(=N)N)cc2)cc1, the microsomal CLint [1] is reported as 51 µL/min/mg, the Activity [4] is reported as “Active” and the MIC [5] is reported as 16 µg/mL (≈ 41.8 µM). The MIC [6] was 16 µg/mL (≈ 41.8 µM), the half-life [2] was 65.5 min and the MIC [7] was 16 µg/mL (≈ 41.8 µM). For the same molecule, the MIC [8] was 16 µg/mL (≈ 41.8 µM), the MIC [9] was 16 µg/mL (≈ 41.8 µM) and the MBC [10] was 32 µg/mL (≈ 83.7 µM). The Activity [11] was “Active”, the MBC [12] was 16 µg/mL (≈ 41.8 µM) and the MBC [13] was > 64 µg/mL. For the same molecule, the MBC [14] was 16 µg/mL (≈ 41.8 µM), the Activity [15] was “Active” and the Activity [16] was “Active”. For the same molecule, the MBC [17] was 32 µg/mL (≈ 83.7 µM), the MIC [18] was 16 µg/mL (≈ 41.8 µM) and the MBC [19] was 32 µg/mL (≈ 83.7 µM). It also gave an MIC [3] of 8 µg/mL (≈ 20.9 µM) and an MBC [20] of 16 µg/mL (≈ 41.8 µM).

With CC(=O)Oc1ccccc1C(=O)Nc1ccc(/C(C)=N/NC(=N)N)cc1 the MIC [3] was > 32 µg/mL.

With CC(=O)NC[C@H]1CN(c2ccc(N3CCOCC3)c(F)c2)C(=O)O1 [LINEZOLID] the MBC [10] was 32 µg/mL (≈ 94.9 µM), the MBC [12] was 16 µg/mL (≈ 47.4 µM) and the MBC [13] was 32 µg/mL (≈ 94.9 µM). It also gave an MBC [14] of 16 µg/mL (≈ 47.4 µM), an MBC [17] of 32 µg/mL (≈ 94.9 µM) and an MBC [19] of 16 µg/mL (≈ 47.4 µM). For the same molecule, the MBC [20] was 8 µg/mL (≈ 23.7 µM).

For C/C(=N\NC(=N)N)c1ccc(NC(=O)c2cc(F)c(F)c(F)c2)cc1, the MIC [3] was 16 µg/mL (≈ 45.8 µM).

For CCCCCCCCOc1ccc(NC(=O)Nc2ccc(/C(C)=N/NC(=N)N)cc2)cc1, the Activity [4] was “Active”, the MIC [5] was 16 µg/mL (≈ 36.5 µM) and the MIC [6] was 16 µg/mL (≈ 36.5 µM). The MIC [7] was 16 µg/mL (≈ 36.5 µM), the MIC [8] was 16 µg/mL (≈ 36.5 µM) and the MIC [9] was 16 µg/mL (≈ 36.5 µM). The MBC [10] was 32 µg/mL (≈ 73 µM), the Activity [11] was “Active” and the MBC [12] was 16 µg/mL (≈ 36.5 µM). The MBC [13] was 32 µg/mL (≈ 73 µM), the MBC [14] was 32 µg/mL (≈ 73 µM) and the Activity [15] was “Active”. For the same molecule, the Activity [16] was “Active”, the MBC [17] was 16 µg/mL (≈ 36.5 µM) and the MIC [18] was 16 µg/mL (≈ 36.5 µM). The MBC [19] was 32 µg/mL (≈ 73 µM), the MIC [3] was 32 µg/mL (≈ 73 µM) and the MBC [20] was 32 µg/mL (≈ 73 µM).

For C/C(=N\NC(=N)N)c1ccc(NC(=O)Nc2ccc(OCC3CCC3)cc2)cc1, the Activity [4] was “Active”, the MIC [5] was 16 µg/mL (≈ 40.6 µM) and the MIC [6] was 16 µg/mL (≈ 40.6 µM). For the same molecule, the MIC [7] was 16 µg/mL (≈ 40.6 µM), the MIC [8] was 16 µg/mL (≈ 40.6 µM) and the MIC [9] was 16 µg/mL (≈ 40.6 µM). For the same molecule, the MBC [10] was 32 µg/mL (≈ 81.1 µM), the Activity [11] was “Active” and the MBC [12] was 16 µg/mL (≈ 40.6 µM). The MBC [13] was 16 µg/mL (≈ 40.6 µM), the MBC [14] was 16 µg/mL (≈ 40.6 µM) and the Activity [15] was “Active”. For the same molecule, the Activity [16] was “Active”, the MBC [17] was 32 µg/mL (≈ 81.1 µM) and the MIC [18] was 16 µg/mL (≈ 40.6 µM). It also gave an MBC [19] of 32 µg/mL (≈ 81.1 µM), an MIC [3] of 16 µg/mL (≈ 40.6 µM) and an MBC [20] of 16 µg/mL (≈ 40.6 µM).
